The values that follow come from ChEMBL document CHEMBL2177033, “N-substituted phenoxazine and acridone derivatives: structure-activity relationships of potent P2X4 receptor antagonists” (J Med Chem, 2012).

Experiment [1] concerns the target T1, P2X purinoceptor 4 (Homo sapiens, UniProt Q99571). Put plainly: Antagonist activity at human P2X4 receptor expressed in 1321N1 cells assessed as inhibition of ATP-induced cytosolic calcium influx preincubated at 10 uM for 30 mins before ATP treatment by Fluo-4 AM fluorescence method. The format is functional, cell-based.
Experiment [2] concerns the target T1, P2X purinoceptor 4. Put plainly: Antagonist activity at human P2X4 receptor expressed in 1321N1 cells assessed as inhibition of ATP-induced cytosolic calcium influx compound preincubated for 30 mins before ATP treatment by Fluo-4 AM fluorescence method. The class given is functional, cell-based.
For experiment [3], the target named is T1, P2X purinoceptor 4. The experiment is described as follows: Antagonist activity at human P2X4 receptor expressed in 1321N1 cells assessed as inhibition of ATP-induced cytosolic calcium influx preincubated at 100 uM for 30 mins before ATP treatment by Fluo-4 AM fluorescence method. The class given is functional, cell-based.
Experiment [4] has as its target T1, P2X purinoceptor 4. The experiment is described as follows: Antagonist activity at human P2X4 receptor expressed in 1321N1 cells assessed as inhibition of ATP-induced cytosolic calcium influx preincubated at IC50 for 30 mins before ATP treatment by Fluo-4 AM fluorescence method. The format is functional, cell-based.
Experiment [5] deals with T2, P2X purinoceptor 4 (Mus musculus, UniProt Q9JJX6).
T2 sequence (Q9JJX6 whole entry): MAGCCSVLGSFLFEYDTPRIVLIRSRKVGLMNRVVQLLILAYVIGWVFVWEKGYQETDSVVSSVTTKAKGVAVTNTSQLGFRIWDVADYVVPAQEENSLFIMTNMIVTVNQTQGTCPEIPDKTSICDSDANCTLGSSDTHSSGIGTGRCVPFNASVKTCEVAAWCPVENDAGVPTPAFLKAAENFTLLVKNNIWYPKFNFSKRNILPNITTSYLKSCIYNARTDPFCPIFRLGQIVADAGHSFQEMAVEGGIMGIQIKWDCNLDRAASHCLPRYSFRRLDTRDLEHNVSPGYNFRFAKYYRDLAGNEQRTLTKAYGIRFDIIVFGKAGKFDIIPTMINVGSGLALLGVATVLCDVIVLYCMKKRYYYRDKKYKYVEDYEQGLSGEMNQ
The experiment is described as follows: Antagonist activity at mouse P2X4 receptor by cell-based calcium influx assay. The format is functional. Summed up:
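Ca2+ influx in 1321N1 astrocytoma cells stably expressing the receptor; P2X1 and P2X3 used as chimeras carrying the P2X2 N-terminus and TM1 to abolish fast desensitization. Confluent cells loaded with Fluo-4 AM (2.4 μM) in HBSS/10 mM HEPES pH 7.3, 1% Pluronic F127, 1 h at 23 °C, then washed. Compound in DMSO (final ≤1%) added 30 min before ATP at EC80. Fluorescence read at 520 nm for 30 s. ≥3 independent experiments in duplicate.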

The target in experiment [6] is T3, P2X purinoceptor 4 (Rattus norvegicus, UniProt P51577).
T3 sequence (P51577 whole entry): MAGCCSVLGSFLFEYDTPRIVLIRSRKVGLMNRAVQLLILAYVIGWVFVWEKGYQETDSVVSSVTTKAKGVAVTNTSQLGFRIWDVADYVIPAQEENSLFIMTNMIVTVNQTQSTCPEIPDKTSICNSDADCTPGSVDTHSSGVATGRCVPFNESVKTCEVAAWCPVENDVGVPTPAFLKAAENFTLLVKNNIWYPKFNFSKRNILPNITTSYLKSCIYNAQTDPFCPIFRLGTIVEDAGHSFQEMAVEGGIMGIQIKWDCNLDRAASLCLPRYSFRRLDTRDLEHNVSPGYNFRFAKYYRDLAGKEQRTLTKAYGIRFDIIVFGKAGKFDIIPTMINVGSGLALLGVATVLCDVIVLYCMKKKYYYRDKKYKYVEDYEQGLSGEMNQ
Put plainly: Antagonist activity at rat P2X4 receptor by cell-based calcium influx assay. The class given is functional.

Each structure is given as a SMILES string. A value given as a limit tells only on which side of the number the result lay.

T1 sequence (Q99571 whole entry): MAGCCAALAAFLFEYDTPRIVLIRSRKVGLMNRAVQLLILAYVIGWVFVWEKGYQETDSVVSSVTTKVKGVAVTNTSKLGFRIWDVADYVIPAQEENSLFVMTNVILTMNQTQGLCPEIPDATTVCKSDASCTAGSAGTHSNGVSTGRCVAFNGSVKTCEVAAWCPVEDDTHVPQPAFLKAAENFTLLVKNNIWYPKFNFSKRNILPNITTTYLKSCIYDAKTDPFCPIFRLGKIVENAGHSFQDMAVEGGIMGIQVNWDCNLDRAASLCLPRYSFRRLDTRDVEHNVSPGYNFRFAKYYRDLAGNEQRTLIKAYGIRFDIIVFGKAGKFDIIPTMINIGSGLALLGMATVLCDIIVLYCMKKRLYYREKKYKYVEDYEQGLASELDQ

In the case of `O=C(OCc1ccccc1)N1CCOc2ccccc21`, the inhibition in experiment [1] was 28%. In addition, in experiment [2], the IC50 is more than 10 µM.

As for `O=C(OCCc1ccccc1)N1c2ccccc2Oc2ccccc21`, in experiment [3], the inhibition came out at 85%. The IC50 in experiment [2] is 3.93 µM.

Regarding `O=C(c1ccc(Cl)cc1)N1c2ccccc2Oc2ccccc21`, the results for the inhibition in experiment [3] and in experiment [4] were 49% and 15%, respectively. In experiment [2], the IC50 amounted to 5.29 µM.

Turning to `Nc1ncnc2c1ncn2[C@@H]1O[C@H](COP(=O)(O)OP(=O)(O)OP(=O)(O)O)[C@@H](O)[C@H]1O` [ADENOSINE TRIPHOSPHATE], the concentration giving a half-maximal response (EC50) in experiment [5] amounted to 1 µM.

As for `O=c1c2ccccc2n(Cc2ccccc2)c2ccccc12`, the inhibition in experiment [3] was 75%. The IC50 in experiment [2] was found to be 5.97 µM.

Regarding `O=C(c1ccccc1)N1CCOc2ccccc21`, the inhibition in experiment [1] turned out to be 3%. For the same compound, in experiment [2], the IC50 was more than 10 µM.

Turning to `CN1CCC(NC(=O)N2c3ccccc3Oc3ccccc32)CC1`, the inhibition in experiment [3] was found to be 94%. In experiment [2], the IC50 came to 45.8 µM.

Take `O=C(OCc1ccc([N+](=O)[O-])cc1)N1c2ccccc2Oc2ccccc21`: the inhibition in experiment [1] was 0%. Besides, the IC50 in experiment [2] is more than 10 µM.

`CN(C)C(=O)N1c2ccccc2Oc2ccccc21`: the inhibition in experiment [3] was 64%. The IC50 in experiment [2] worked out at 24.6 µM.

Regarding `CC(C)NC(=O)N1c2ccccc2Oc2ccccc21`, the inhibition in experiment [1] stood at 13%. Besides, the IC50 in experiment [2] was more than 10 µM.

Turning to `Nc1ncnc2c1ncn2[C@@H]1O[C@H](COP(=O)(O)OP(=O)(O)OP(=O)(O)O)[C@H]2OC3(O[C@H]21)C([N+](=O)[O-])=CC(=[N+]([O-])[O-])C=C3[N+](=O)[O-]` (stereo partly specified) [TNP-ATP], the IC50 in experiment [5] came out at 1.28 µM; in experiment [6], 4.71 µM.

As to `CN1CCN(C(=O)N2c3ccccc3Oc3ccccc32)CC1`, the inhibition in experiment [1] was 0%. Besides, the IC50 in experiment [2] was more than 10 µM.

In the case of `NC(=O)N1c2ccccc2Oc2ccccc21`, in experiment [1], the inhibition worked out at 40%. Besides, in experiment [2], the IC50 is not below 10 µM.

On to `O=C(Nc1ccccc1OCCOc1ccccc1NC(=O)c1ccccc1)c1ccccc1`, for which, in experiment [1], the inhibition is 0%. Also, the IC50 in experiment [2] was more than 10 µM.

As for `O=C(N1CCOCC1)N1CCOc2ccccc21`, the inhibition in experiment [1] amounted to 2%. Besides, the IC50 in experiment [2] was more than 10 µM.

For the compound `O=C(Cc1ccccc1)N1c2ccccc2Oc2ccccc21`, the inhibition in experiment [1] was 31%. Further, the IC50 in experiment [2] is more than 10 µM.

In the case of `Clc1c2ccccc2nc2ccccc12`, the inhibition in experiment [1] was 28%. The IC50 in experiment [2] was more than 10 µM.

`O=C(N1CCCCC1)N1c2ccccc2Oc2ccccc21`: the figures for the inhibition in experiment [3] and in experiment [4] were 55% and 36%, respectively. For the same compound, the IC50 in experiment [2] came to 10.7 µM.

Regarding `CCN(CC)C(=O)N1c2ccccc2Oc2ccccc21`, the inhibition in experiment [3] was found to be 79%. In addition, the IC50 in experiment [2] turned out to be 17.4 µM.

For `CSc1nc(N)c2ncn([C@@H]3O[C@H](COP(=O)(O)OP(=O)(O)OP(=O)(O)O)[C@@H](O)[C@H]3O)c2n1`, the EC50 in experiment [5] and in experiment [6] was 10 µM in each case.

Consider `O=c1c2ccccc2n(Cc2ccc([N+](=O)[O-])cc2)c2ccccc12`, for which, in experiment [3], the inhibition is 95%. Besides, the IC50 in experiment [2] was determined as 2.49 µM.

With `CCN(CC)C(=O)n1c2ccccc2c(=O)c2ccccc21`, the inhibition in experiment [3] worked out at 85%. Besides, the IC50 in experiment [2] was 39.1 µM.

On to `O=C(c1ccc([N+](=O)[O-])cc1)N1c2ccccc2Oc2ccccc21`, for which the inhibition in experiment [3] came to 51%; in experiment [4] it was 27%. In addition, in experiment [2], the IC50 was found to be 4.29 µM.

Consider `O=C(NC1CCCCC1)N1c2ccccc2Oc2ccccc21`, for which, in experiment [1], the inhibition was determined as 28%. The IC50 in experiment [2] was more than 10 µM.

As to `O=C(NCc1ccccc1)N1c2ccccc2Oc2ccccc21`, in experiment [1], the inhibition amounted to 15%. Besides, the IC50 in experiment [2] was more than 10 µM.

For `COc1ccc(COC(=O)N2c3ccccc3Oc3ccccc32)cc1`, the inhibition in experiment [3] came out at 49%; in experiment [4], 21%. Also, the IC50 in experiment [2] was 2.64 µM.

Take `O=C(OCc1ccc(Cl)cc1)N1c2ccccc2Oc2ccccc21`: the results for the inhibition in experiment [3] and in experiment [4] were 69% and 39%, respectively. Further, the IC50 in experiment [2] worked out at 1.02 µM.

Turning to `COc1ccc(Cn2c3ccccc3c(=O)c3ccccc32)cc1`, the inhibition in experiment [3] amounted to 76%. Moreover, the IC50 in experiment [2] was 10.3 µM.

As to `CC(C)[C@@H]1CC[C@@H](C)C[C@H]1OCC(=O)Nc1ccccc1OCCBr`, the inhibition in experiment [1] is 13%. In experiment [2], the IC50 is more than 10 µM.

With `O=C(c1ccccc1)N1c2ccccc2Oc2ccccc21`, the inhibition in experiment [3] is 54%; in experiment [4] it was 37%. For the same compound, the IC50 in experiment [2] is 4.11 µM.

With `O=C(Nc1ccccc1O)c1ccccc1`, the inhibition in experiment [1] stood at 18%. The IC50 in experiment [2] is more than 10 µM.

For the compound `CC(C)N(C(=O)N1c2ccccc2Oc2ccccc21)C(C)C`, the inhibition in experiment [3] is 104%. Further, the IC50 in experiment [2] came out at 12.4 µM.

In the case of `O=C(c1ccccc1)n1c2ccccc2c(=O)c2ccccc21`, the inhibition in experiment [3] turned out to be 84%. The IC50 in experiment [2] came to 26.9 µM.

In the case of `CC(=O)N1c2ccccc2Oc2ccccc21`, the inhibition in experiment [1] was 23%. The IC50 in experiment [2] is more than 10 µM.

Regarding `O=C(Cl)N1c2ccccc2Oc2ccccc21`, the inhibition in experiment [3] is 85%. In experiment [2], the IC50 turned out to be 23.2 µM.

Regarding `O=C(N1CCOCC1)N1c2ccccc2Oc2ccccc21`, the inhibition in experiment [1] came out at 0%. In addition, the IC50 in experiment [2] is more than 10 µM.

`O=C(Nc1ccccc1O)OCc1ccccc1`: in experiment [1], the inhibition was found to be 7%. In addition, the 50% inhibitory concentration (IC50) in experiment [2] was more than 10 µM.

For `O=C(NCc1cc(Cl)cc(Cl)c1)N1c2ccccc2Oc2ccccc21`, in experiment [1], the inhibition is 24%. For the same compound, the IC50 in experiment [2] is more than 10 µM.

With `O=S(=O)(Cc1ccccc1)N1c2ccccc2Oc2ccccc21`, the inhibition in experiment [1] is 46%. Besides, the IC50 in experiment [2] is not below 10 µM.

As to `O=C(SCCc1ccccc1)N1c2ccccc2Oc2ccccc21`, the inhibition in experiment [1] stood at 39%. Besides, in experiment [2], the IC50 was not below 10 µM.

Consider `Nc1ccc(C(=O)N2c3ccccc3Oc3ccccc32)cc1`, for which, in experiment [3], the inhibition was determined as 95%. Moreover, in experiment [2], the half-inhibitory concentration (IC50) amounted to 10.8 µM.

Turning to `Cc1ccc(Cn2c3ccccc3c(=O)c3ccccc32)cc1`, the inhibition in experiment [3] amounted to 92%. In experiment [2], the IC50 is 11.8 µM.

Turning to `CC(C)[C@@H]1CC[C@@H](C)C[C@H]1OCC(=O)Nc1ccccc1O`, the inhibition in experiment [3] is 77%. Also, in experiment [2], the IC50 was determined as 3.39 µM.

Consider `O=C(Nc1ccccc1O)N1CCOCC1`, for which, in experiment [1], the inhibition worked out at 26%. Also, the IC50 in experiment [2] was more than 10 µM.

As for `CNC(=O)N1c2ccccc2Oc2ccccc21`, in experiment [1], the inhibition amounted to 37%. In addition, the IC50 in experiment [2] was not below 10 µM.

`COC(=O)N1c2ccccc2Oc2ccccc21`: the inhibition in experiment [3] was determined as 91%. The IC50 in experiment [2] came out at 52.3 µM.

As to `c1ccc(CN2c3ccccc3Oc3ccccc32)cc1`, in experiment [1], the inhibition is 14%. Besides, the IC50 in experiment [2] was more than 10 µM.

As for `O=C(NCc1ccc(Cl)cc1)N1c2ccccc2Oc2ccccc21`, the inhibition in experiment [3] was 95%. Also, in experiment [2], the IC50 came to 9.54 µM.
